Measured values taken from ChEMBL document CHEMBL1144659, “Structure-activity study of 2,3-benzodiazepin-4-ones noncompetitive AMPAR antagonists: identification of the 1-(4-amino-3-methylphenyl)-3,5-dihydro-7,8-ethylenedioxy-4H-2,3-benzodiazepin-4-one as neuroprotective agent” (Bioorg Med Chem, 2008).

Assays:
[1] = Antagonist activity at AMPA receptor in rat […] granule cells assessed as inhibition of kainate-induced calcium uptake after 30 mins; type: functional, cell-based; conditions: 0.5 h
Summary of the method: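 Primary rat cerebellar granule neurons, preincubated 30 min with compounds in BSS (pH 7.3), then exposed at room temperature to 100 µM kainate in BSS with 10 µM glycine, 0.5 mM dithiothreitol and 45Ca2+ for 10 min. Washed with ice-cold BSS containing 5 mM EGTA, lysed in 0.6% Triton X-100, radioactivity counted. IC50 representative of three experiments.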

[2] = Displacement of [3H]CP-526427 from AMPA receptor in Sprague-Dawley rat fore brain by radioligand binding assay
Summary of the method: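 Adult male Sprague-Dawley forebrain membranes at 0.5 mg protein/mL in 50 mM Tris·HCl pH 7.4. Compounds at various concentrations with 3 nM [3H]CP-526,427, 20 min at 30 °C. Filtration onto glass fiber filters, scintillation counting. Nonspecific binding taken with 10 µM unlabeled CP-526,427 or CP-465,022. Positive control was CP-465,022.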

Neuron = experiment: Inhibition of kainate-induced C57BL/6N mouse hippocampal neurons excitotoxicity after 48 hrs by MTT assay; type: functional, tissue-based; conditions: Hippocampus
Summary of the method: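 E13 C57BL/6N mouse hippocampal cultures were given 30 µM kainate with the test compound at graded concentrations, in medium without glutamate. Exposure was 48 h at 37 °C. Viability was measured by MTT conversion (absorbance 570 nm), relative to untreated cells. IC50 values are representative of three independent experiments.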

[3] = Excitotoxicity against C57BL/6N mouse hippocampal neurons after 48 hrs by MTT assay; type: tissue-based; conditions: Neuron, Hippocampus
Summary of the method: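 Primary hippocampal cultures from E13 C57BL/6N mouse embryos were grown on poly-L-lysine in Neurobasal/B27/BDNF medium. At 7 DIV they were exposed to kainate (5–500 µM) for 48 h at 37 °C, 5% CO2. Viability was read by MTT (4 h, absorbance 570 nm) as % of untreated cells. Five–six experiments, each in duplicate.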

| Compound | IC50 [1] [µM] | IC50 [2] [µM] | Activity (Neuron) | EC50 [3] [µM] | IC50 (Neuron) [µM] |
| --- | --- | --- | --- | --- | --- |
| COc1cc(C2=NNC(=O)Cc3cc4c(cc32)OCCO4)ccc1N | 12 | 81.1 | – | – | – |
| CCC1C(=O)NN=C(c2ccc(N)cc2)c2cc3c(cc21)OCO3 (stereo not drawn) | 17.1 | 8.37 | – | – | – |
| CC(=O)N1N=C(c2ccc(N)cc2)c2cc3c(cc2C[C@H]1C)OCO3 | – | – | Dose-dependent effect | – | – |
| CCC1C(=O)NN=C(c2ccc(N)c(C)c2)c2cc3c(cc21)OCO3 (stereo not drawn) | 4.34 | 15.6 | – | – | – |
| CNC(=O)N1N=C(c2ccc(N)cc2)c2cc3c(cc2C(C)C1=O)OCO3 (stereo not drawn) | 15.8 | 4.01 | – | – | – |
| Cc1cc(C2=NNC(=O)C(C)c3cc4c(cc32)OCCO4)ccc1N (stereo not drawn) | 1.23 | 4.5 | – | – | – |
| Cc1cc(C2=NNC(=O)Cc3cc4c(cc32)OCCO4)cc(C)c1N | > 100 | > 100 | – | – | – |
| C=C(C)[C@H]1CN[C@H](C(=O)O)[C@H]1CC(=O)O [KAINIC ACID] | – | – | – | 17.3 | – |
| CNC(=O)N1N=C(c2ccc(N)cc2)c2cc3c(cc2CC1=O)OCO3 | 11 | 12 | – | – | – |
| Nc1ccc(C2=NNC(=O)C(Cc3ccccc3)c3cc4c(cc32)OCO4)cc1 (stereo not drawn) | – | > 100 | – | – | – |
| NS(=O)(=O)c1cccc2c1c([N+](=O)[O-])cc1nc(O)c(O)nc12 [NBQX] | – | – | – | – | 11.9 |
| Cc1cc(C2=NNC(=O)Cc3cc4c(cc32)OCO4)ccc1N | 2.5 | 6.3 | – | – | – |
| Cc1cc(C2=NNC(=O)C(C)c3cc4c(cc32)OCO4)ccc1N (stereo not drawn) | 18.8 | 9.62 | – | – | – |
| Nc1ccc(C2=NNC(=O)Cc3cc4c(cc32)OCO4)cc1 | 12 | 32 | – | – | – |
| CNC(=O)N1N=C(c2ccc(N)cc2)c2cc3c(cc2CC1=O)OCCO3 | 5.4 | 7.78 | – | – | – |
| Nc1ccc(C2=NNC(=O)Cc3cc4c(cc32)OCCO4)cc1 | 2.9 | 9 | – | – | – |
| CC1=NN=C(c2ccc(N)cc2)c2cc3c(cc2C1)OCO3 [GYKI-52466] | 22 | 12.6 | – | – | 10.8 |
| CC1C(=O)NN=C(c2ccc(N)c(Cl)c2)c2cc3c(cc21)OCO3 (stereo not drawn) | 7 | 11.4 | – | – | – |
| Cc1cc(C2=NNC(=O)Cc3cc4c(cc32)OCCO4)ccc1N | 6.4 | 1.84 | – | – | 1.6 |
| CC1C(=O)NN=C(c2ccc(N)cc2)c2cc3c(cc21)OCO3 (stereo not drawn) | 12 | 12.9 | – | – | – |
| COc1cc(C2=NNC(=O)Cc3cc4c(cc32)OCO4)ccc1N | 31 | > 100 | – | – | – |
| Nc1ccc(C2=NNC(=O)Cc3cc4c(cc32)OCCO4)cc1Cl | 2 | 2.05 | – | – | – |
| CC1C(=O)NN=C(c2ccc(N)cc2)c2cc3c(cc21)OCCO3 (stereo not drawn) | – | 6.96 | – | – | – |
| CC1C(=O)NN=C(c2ccc(N)c(Cl)c2)c2cc3c(cc21)OCCO3 (stereo not drawn) | 18 | 21.6 | – | – | – |
| Cc1cc(C2=NNC(=O)Cc3cc4c(cc32)OCO4)cc(C)c1N | > 100 | > 100 | – | – | – |
| CNC(=O)N1N=C(c2ccc(N)cc2)c2cc3c(cc2C[C@H]1C)OCO3 | – | – | Dose-dependent effect | – | – |
